We go through 7 molecules from ChEMBL document CHEMBL4152260, “Design, synthesis and biological evaluation of novel quinazoline-2,4-diones conjugated with different amino acids as potential chitin synthase inhibitors” (Eur J Med Chem, 2018).

In one experiment the test system is Saccharomyces cerevisiae. The experiment in a line: Inhibition of yeast chitin synthase at 300 ug/ml using UDP-GlcNAc as substrate measured after 1 hr relative to control. In outline:
(§1)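 Membrane CHS from S. cerevisiae CGMCC2.145 (YPAD, 30 °C, 48 h; sonication; 55000 g pellet in Tris/33% glycerol). Wells coated with WGA and blocked with BSA. Reaction in pH 6.8 Tris-maleate with 40 mM GlcNAc, 2 mM UDP-GlcNAc, 37 °C, 1 h. Product detected with WGA-HRP and TMB/H2O2, A450. Test solutions 300–18.75 μg/mL. Inhibition = (B0−Bn)/(B0−OD0); IC50 from log c plot.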

Experiment [1] has as its system Cryptococcus neoformans. Description: Antifungal activity against Cryptococcus neoformans ATCC 32719 measured after 24 hrs. Type of experiment: functional. Conditions: ATCC 32719, 24 h.
The subject of experiment [2] is Candida albicans. The experiment in a line: Antifungal activity against Candida albicans ATCC 76615 measured after 24 hrs. It counts as functional. Conditions: ATCC 76615, 24 h.
The subject of experiment [3] is Aspergillus fumigatus. Description: Antifungal activity against Aspergillus fumigatus GIMCC 3.19 measured after 24 hrs. Type of experiment: functional. Conditions: GIMCC 3.19, 24 h.
Experiment [4] concerns Aspergillus flavus. The experiment in a line: Antifungal activity against Aspergillus flavus ATCC 16870 measured after 24 hrs. Type of experiment: functional. Conditions: ATCC 16870, 24 h.
Experiment [5] deals with Aspergillus flavus. Description: Synergistic antifungal activity against Aspergillus flavus ATCC 16870 assessed as fluconazole MIC mesured after 48 hrs by two-dimensional broth microdilution checkboard method. It counts as functional. Conditions: ATCC 16870, 48 h. Summed up:
(§2)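 Two-dimensional broth microdilution checkerboard combining test agent with fluconazole per CLSI M27-A3, 35 °C for 48 h, duplicate runs. Combination MICs read. FIC index = MIC_A(comb)/MIC_A(alone) + MIC_B(comb)/MIC_B(alone). Interaction classed synergistic ≤0.5, indifferent >0.5–4, antagonistic >4.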
A general note: Dilution methods test growth across graded concentrations, often in twofold steps.

A short description of experiment [6]: Inhibition of yeast chitin synthase using UDP-GlcNAc as substrate measured after 1 hr. Details: species or system Saccharomyces cerevisiae. In outline: as §1
Experiment [7] concerns Cryptococcus neoformans. The experiment in a line: Synergistic antifungal activity against Cryptococcus neoformans ATCC 32719 measured after 48 hrs in presence of fluconazole by two-dimensional broth microdilution checkboard method. It counts as functional. Conditions: ATCC 32719, 48 h. In outline:
as §2

Experiment [8] concerns Cryptococcus neoformans. The experiment in a line: Synergistic antifungal activity against Cryptococcus neoformans ATCC 32719 assessed as FIC index measured after 48 hrs in presence of fluconazole by two-dimensional broth microdilution checkboard method. Type of experiment: functional. Summed up:
as §2

Experiment [9] deals with Aspergillus fumigatus. Description: Synergistic antifungal activity against Aspergillus fumigatus GIMCC 3.19 assessed as fluconazole MIC mesured after 48 hrs by two-dimensional broth microdilution checkboard method. Type of experiment: functional. Conditions: GIMCC 3.19, 48 h. In outline:
as §2

The test system of experiment [10] is Aspergillus fumigatus. Description: Synergistic antifungal activity against Aspergillus fumigatus GIMCC 3.19 measured after 48 hrs in presence of fluconazole by two-dimensional broth microdilution checkboard method. It counts as functional. Conditions: GIMCC 3.19, 48 h. Summed up:
as §2

For experiment [11], the system named is Aspergillus flavus. The experiment in a line: Antifungal activity against Aspergillus flavus ATCC 16870 measured after 48 hrs by two-dimensional broth microdilution checkboard method. Type of experiment: functional. Conditions: ATCC 16870, 48 h. Summed up:
(§3)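 MICs of each agent alone re-determined in the checkerboard run. Two-dimensional broth microdilution per CLSI M27-A3, 35 °C for 48 h, each test performed twice (duplicate).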

Experiment [12] deals with Cryptococcus neoformans. The experiment in a line: Synergistic antifungal activity against Cryptococcus neoformans ATCC 32719 assessed as fluconazole MIC mesured after 48 hrs by two-dimensional broth microdilution checkboard method. It counts as functional. Conditions: ATCC 32719, 48 h. Summed up: as §2
Experiment [13] relates to Aspergillus flavus. The experiment in a line: Synergistic antifungal activity against Aspergillus flavus ATCC 16870 measured after 48 hrs in presence of fluconazole by two-dimensional broth microdilution checkboard method. Type of experiment: functional. Conditions: ATCC 16870, 48 h. Summed up: as §2
Experiment [14] deals with Aspergillus fumigatus. The experiment in a line: Synergistic antifungal activity against Aspergillus fumigatus GIMCC 3.19 assessed as FIC index measured after 48 hrs in presence of fluconazole by two-dimensional broth microdilution checkboard method. It counts as functional. Summed up:
as §2

Experiment [15] concerns Candida albicans. Description: Synergistic antifungal activity against Candida albicans ATCC 76615 assessed as FIC index measured after 48 hrs in presence of fluconazole by two-dimensional broth microdilution checkboard method. It counts as functional. In outline:
as §2

Experiment [16] concerns Candida albicans. The experiment in a line: Antifungal activity against Candida albicans ATCC 76615 measured after 48 hrs by two-dimensional broth microdilution checkboard method. Type of experiment: functional. Conditions: ATCC 76615, 48 h. Summed up: as §3
Experiment [17] relates to Cryptococcus neoformans. The experiment in a line: Antifungal activity against Cryptococcus neoformans ATCC 32719 measured after 48 hrs by two-dimensional broth microdilution checkboard method. Type of experiment: functional. Conditions: ATCC 32719, 48 h. Summed up:
as §3

The test system of experiment [18] is Candida albicans. The experiment in a line: Synergistic antifungal activity against Candida albicans ATCC 76615 assessed as fluconazole MIC mesured after 48 hrs by two-dimensional broth microdilution checkboard method. Type of experiment: functional. Conditions: ATCC 76615, 48 h. Summed up: as §2
Experiment [19] relates to Aspergillus fumigatus. Description: Antifungal activity against Aspergillus fumigatus GIMCC 3.19 measured after 48 hrs by two-dimensional broth microdilution checkboard method. Type of experiment: functional. Conditions: GIMCC 3.19, 48 h. Summed up: as §3
Experiment [20] concerns Aspergillus flavus. The experiment in a line: Synergistic antifungal activity against Aspergillus flavus ATCC 16870 assessed as FIC index measured after 48 hrs in presence of fluconazole by two-dimensional broth microdilution checkboard method. It counts as functional. Summed up:
as §2

Experiment [21] deals with Candida albicans. The experiment in a line: Synergistic antifungal activity against Candida albicans ATCC 76615 measured after 48 hrs in presence of fluconazole by two-dimensional broth microdilution checkboard method. It counts as functional. Conditions: ATCC 76615, 48 h. In outline: as §2

One may read the inhibition as the percentage by which the read-out fell short of the control. Read a low inhibition as a response near the control. The term MIC denotes the least concentration at which growth counts as inhibited. As a reminder, the IC50 is the midpoint of a concentration-inhibition curve. Read a high IC50 as weaker potency in that assay.

In brackets after ≈: the same amount, converted by molar mass. Bounds are passed on as bounds.

On to `Cn1c(=O)n(CC(=O)NCC(=O)O)c(=O)c2ccccc21`, for which, in the experiment on Saccharomyces cerevisiae, the inhibition was determined as 22.6%. Further, the MIC with Cryptococcus neoformans [1] was 870 µM (≈ 253 µg/mL); against Candida albicans [2], greater than 1750 µM; with Aspergillus fumigatus [3], greater than 1750 µM; in the experiment on Aspergillus flavus [4], 870 µM (≈ 253 µg/mL).

Take `CCC(NC(=O)Cn1c(=O)c2ccccc2n(C)c1=O)C(=O)O` (centres undefined): in the experiment on Saccharomyces cerevisiae, the inhibition was 13.2%. The MIC in the experiment with Cryptococcus neoformans [1] is 800 µM (≈ 255 µg/mL); in the experiment on Candida albicans [2] it was greater than 1600 µM; against Aspergillus fumigatus [3] it was 800 µM (≈ 255 µg/mL); against Aspergillus flavus [4], 1600 µM (≈ 511 µg/mL).

In the case of `Cn1c(=O)n(CC(=O)NC(Cc2ccc(OC(=O)Cn3c(=O)c4ccccc4n(C)c3=O)cc2)C(=O)O)c(=O)c2ccccc21` (centres undefined), the MIC turned out to be 26 µM in the experiment on Aspergillus flavus [5]; 26 µM in the experiment on Cryptococcus neoformans [7]; 52 µM in the experiment on Aspergillus fumigatus [9]; 209 µM in the experiment on Aspergillus fumigatus [10]; 410 µM (≈ 252 µg/mL) in the experiment on Cryptococcus neoformans [1]; 417 µM (≈ 256 µg/mL) against Aspergillus flavus [11]. Also, the MIC in the experiment on Cryptococcus neoformans [12] stood at 52 µM; with Aspergillus flavus [13], 209 µM; against Candida albicans [2], 830 µM (≈ 509 µg/mL); with Aspergillus fumigatus [3], 410 µM (≈ 252 µg/mL); in the experiment with Candida albicans [16], 417 µM (≈ 256 µg/mL); against Cryptococcus neoformans [17], 417 µM (≈ 256 µg/mL). Also, the MIC in the experiment on Candida albicans [18] is 13 µM; against Aspergillus fumigatus [19], 834 µM (≈ 512 µg/mL); in the experiment on Aspergillus flavus [4], 410 µM (≈ 252 µg/mL); in the experiment on Candida albicans [21], 417 µM. The same molecule returned an IC50 in experiment [6] of 166 µM. In the experiment with Saccharomyces cerevisiae, the inhibition was 65.3%. Besides, the “fractional inhibitory concentration index (FICI)” value with Cryptococcus neoformans [8] is listed as 0.5625; in the experiment with Aspergillus fumigatus [14] it was 0.3125; in the experiment on Candida albicans [15] it was 1.125; with Aspergillus flavus [20], 0.625.

Regarding `Cn1c(=O)n(CC(=O)N[C@@H](Cc2cnc[nH]2)C(=O)O)c(=O)c2ccccc21`, the IC50 in experiment [6] was 300 µM. The inhibition in the experiment with Saccharomyces cerevisiae was determined as 61.5%. The MIC was 680 µM (≈ 253 µg/mL) in the experiment with Cryptococcus neoformans [1], greater than 1370 µM against Candida albicans [2], 1370 µM (≈ 509 µg/mL) against Aspergillus fumigatus [3] and greater than 1370 µM with Aspergillus flavus [4].

For `Cn1c(=O)n(CC(=O)N[C@@H](CO)C(=O)O)c(=O)c2ccccc21`, the inhibition in the experiment with Saccharomyces cerevisiae turned out to be 56.2%. The MIC with Cryptococcus neoformans [1] is greater than 1590 µM; against Candida albicans [2] it was greater than 1590 µM; in the experiment on Aspergillus fumigatus [3], 790 µM (≈ 254 µg/mL); against Aspergillus flavus [4], 1590 µM (≈ 511 µg/mL).

In the case of `Cn1c(=O)n(CC(=O)NCCCC(=O)O)c(=O)c2ccccc21`, the IC50 in experiment [6] came out at 300 µM. In the experiment with Saccharomyces cerevisiae, the inhibition was found to be 68.2%. In addition, the MIC in the experiment with Cryptococcus neoformans [1] was found to be 800 µM (≈ 255 µg/mL); with Candida albicans [2] it was 1600 µM (≈ 511 µg/mL); with Aspergillus fumigatus [3] it was 800 µM (≈ 255 µg/mL); in the experiment with Aspergillus flavus [4], 1600 µM (≈ 511 µg/mL).

On to `CC(C)C[C@H](NC(=O)Cn1c(=O)c2ccccc2n(C)c1=O)C(=O)O`, for which the inhibition with Saccharomyces cerevisiae was 52.8%. Also, the MIC in the experiment with Cryptococcus neoformans [1] was greater than 1470 µM; against Candida albicans [2], greater than 1470 µM; with Aspergillus fumigatus [3], 730 µM (≈ 254 µg/mL); in the experiment with Aspergillus flavus [4], greater than 1470 µM.
